# Measured values published in ChEMBL document CHEMBL1155174, “Cross-resistance to medical and agricultural azole drugs in yeasts from the oropharynx of human immunodeficiency virus patients and from environmental Bavarian vine grapes” (2007).
# Key:
# Assay type in all cases: functional
# Candida albicans [1] = experiment: Antifungal activity against Candida albicans isolates from HIV infected patient before fluconazole therapy by NCCLS M27-A2 method
# Outline: (§1)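 Broth dilution per NCCLS M27-A2, with azoles serially diluted in high-resolution antifungal assay medium over 0.125–128, 0.03–64 or 0.06–128 μg/ml depending on the drug. MIC endpoints were read spectrophotometrically at 540 nm. Values are reported per species or source group as median and range.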
# Saccharomyces cerevisiae = experiment: Antifungal activity against sSaccharomyces cerevisiae isolates from grapes by NCCLS M27-A2 method; outline: as §1
# Candida albicans [2] = experiment: Antifungal activity against Candida albicans isolates by NCCLS M27-A2 method; outline: as §1
# Candida albicans [3] = experiment: Antifungal activity against Candida albicans isolates from HIV infected patient during fluconazole therapy by NCCLS M27-A2 method; outline: as §1
# Diutina rugosa = experiment: Antifungal activity against Candida rugosa isolates from feeding stuff by NCCLS M27-A2 method; outline: as §1
# Cryptococcus neoformans = experiment: Antifungal activity against Cryptococcus neoformans ATCC 90112 by NCCLS M27-A2 method
# Candida parapsilosis = experiment: Antifungal activity against Candida parapsilosis ATCC 22013 by NCCLS M27-A2 method; details: Lodderomyces parapsilosis
# Candida albicans [4] = experiment: Antifungal activity against Candida albicans isolates from animals by NCCLS M27-A2 method; outline: as §1
# Nakaseomyces glabratus [5] = experiment: Antifungal activity against Candida glabrata isolates from feeding stuffs by NCCLS M27-A2 method; outline: as §1
# Rhodotorula = experiment: Antifungal activity against Rhodotorula sp. isolates from grapes by NCCLS M27-A2 method; outline: as §1
# Wickerhamomyces anomalus = experiment: Antifungal activity against Pichia anomala isolates from grapes by NCCLS M27-A2 method; details: Hansenula anomala; outline: as §1
# Saccharomycopsis = experiment: Antifungal activity against Saccharomycopsis guttulata isolates from feeding stuff by NCCLS M27-A2 method; outline: as §1
# Pichia kudriavzevii [6] = experiment: Antifungal activity against Candida krusei ATCC 6258 by NCCLS M27-A2 method; outline: as §1
# Hanseniaspora uvarum = experiment: Antifungal activity against sKloeckera apiculata isolates from grapes by NCCLS M27-A2 method; outline: as §1
# Starmerella stellata = experiment: Antifungal activity against sCandida stellata isolates from grapes by NCCLS M27-A2 method; outline: as §1
# Pichia norvegensis = experiment: Antifungal activity against Candida norvegensis isolates from grapes by NCCLS M27-A2 method; outline: as §1
# Pichia fermentans = experiment: Antifungal activity against Candida lambica isolates from grapes by NCCLS M27-A2 method; outline: as §1
# Pichia kudriavzevii [7] = experiment: Antifungal activity against Candida krusei isolates from grapes and feeding stuffs by NCCLS M27-A2 method; outline: as §1
# Nakaseomyces glabratus [8] = experiment: Antifungal activity against Candida glabrata ATCC 90030 by NCCLS M27-A2 method; outline: as §1
compound,measurement,setting,value
OC(Cn1cncn1)(Cn1cncn1)c1ccc(F)cc1F [FLUCONAZOLE],MIC50,Candida albicans [1],2.25 mg/L
same,MIC50,Saccharomyces cerevisiae,8 mg/L
same,MIC50,Candida albicans [2],0.12 mg/L
same,MIC50,Candida albicans [3],128 mg/L
same,MIC50,Diutina rugosa,1 mg/L
same,MIC50,Cryptococcus neoformans,8 mg/L
same,MIC50,Candida parapsilosis,2 mg/L
same,MIC50,Candida albicans [4],0.25 mg/L
same,MIC50,Nakaseomyces glabratus [5],32 mg/L
same,MIC50,Rhodotorula,16 mg/L
same,MIC50,Wickerhamomyces anomalus,2 mg/L
same,MIC50,Saccharomycopsis,1 mg/L
same,MIC50,Pichia kudriavzevii [6],64 mg/L
same,MIC50,Hanseniaspora uvarum,0.5 mg/L
same,MIC50,Starmerella stellata,64 mg/L
same,MIC50,Pichia norvegensis,128 mg/L
same,MIC50,Pichia fermentans,128 mg/L
same,MIC50,Pichia kudriavzevii [7],64 mg/L
CC(=O)N1CCN(c2ccc(OCC3COC(Cn4ccnc4)(c4ccc(Cl)cc4Cl)O3)cc2)CC1 (stereo unspecified) [KETOCONAZOLE],MIC50,Candida albicans [1],0.25 mg/L
same,MIC50,Saccharomyces cerevisiae,2 mg/L
same,MIC50,Candida albicans [2],0.03 mg/L
same,MIC50,Candida albicans [3],2 mg/L
same,MIC50,Diutina rugosa,0.25 mg/L
same,MIC50,Cryptococcus neoformans,2 mg/L
same,MIC50,Candida parapsilosis,0.12 mg/L
same,MIC50,Candida albicans [4],0.5 mg/L
same,MIC50,Nakaseomyces glabratus [5],4 mg/L
same,MIC50,Rhodotorula,0.5 mg/L
same,MIC50,Wickerhamomyces anomalus,1 mg/L
same,MIC50,Saccharomycopsis,2 mg/L
same,MIC50,Pichia kudriavzevii [6],2 mg/L
same,MIC50,Hanseniaspora uvarum,0.25 mg/L
same,MIC50,Starmerella stellata,8 mg/L
same,MIC50,Nakaseomyces glabratus [8],8 mg/L
same,MIC50,Pichia norvegensis,2 mg/L
same,MIC50,Pichia fermentans,4 mg/L
same,MIC50,Pichia kudriavzevii [7],8 mg/L
CC(C)(C)C(O)(CCc1ccc(Cl)cc1)Cn1cncn1 (stereo unspecified) [TEBUCONAZOLE],MIC50,Candida albicans [1],0.75 mg/L
same,MIC50,Saccharomyces cerevisiae,1 mg/L
same,MIC50,Candida albicans [2],0.06 mg/L
same,MIC50,Candida albicans [3],24 mg/L
same,MIC50,Diutina rugosa,0.06 mg/L
same,MIC50,Cryptococcus neoformans,4 mg/L
same,MIC50,Candida parapsilosis,1 mg/L
same,MIC50,Candida albicans [4],0.185 mg/L
same,MIC50,Nakaseomyces glabratus [5],2 mg/L
same,MIC50,Rhodotorula,1 mg/L
same,MIC50,Wickerhamomyces anomalus,4 mg/L
same,MIC50,Saccharomycopsis,4 mg/L
same,MIC50,Pichia kudriavzevii [6],32 mg/L
same,MIC50,Hanseniaspora uvarum,0.06 mg/L
same,MIC50,Starmerella stellata,64 mg/L
same,MIC50,Nakaseomyces glabratus [8],8 mg/L
same,MIC50,Pichia norvegensis,4 mg/L
same,MIC50,Pichia fermentans,16 mg/L
same,MIC50,Pichia kudriavzevii [7],64 mg/L
C[C@@H](c1ncncc1F)[C@](O)(Cn1cncn1)c1ccc(F)cc1F [VORICONAZOLE],MIC50,Candida albicans [1],0.03 mg/L
same,MIC50,Saccharomyces cerevisiae,0.5 mg/L
same,MIC50,Candida albicans [2],0.03 mg/L
same,MIC50,Candida albicans [3],1.5 mg/L
same,MIC50,Diutina rugosa,0.03 mg/L
same,MIC50,Cryptococcus neoformans,0.25 mg/L
same,MIC50,Candida parapsilosis,0.06 mg/L
same,MIC50,Candida albicans [4],0.03 mg/L
same,MIC50,Nakaseomyces glabratus [5],0.25 mg/L
same,MIC50,Rhodotorula,0.06 mg/L
same,MIC50,Wickerhamomyces anomalus,0.25 mg/L
same,MIC50,Saccharomycopsis,0.12 mg/L
same,MIC50,Pichia kudriavzevii [6],1 mg/L
same,MIC50,Hanseniaspora uvarum,0.03 mg/L
same,MIC50,Starmerella stellata,1 mg/L
same,MIC50,Nakaseomyces glabratus [8],2 mg/L
same,MIC50,Pichia norvegensis,2 mg/L
same,MIC50,Pichia fermentans,2 mg/L
same,MIC50,Pichia kudriavzevii [7],1 mg/L
CCC(C)n1ncn(-c2ccc(N3CCN(c4ccc(OCC5COC(Cn6cncn6)(c6ccc(Cl)cc6Cl)O5)cc4)CC3)cc2)c1=O (stereo unspecified) [ITRACONAZOLE],MIC50,Candida albicans [1],0.06 mg/L
same,MIC50,Saccharomyces cerevisiae,2 mg/L
same,MIC50,Candida albicans [2],0.06 mg/L
same,MIC50,Candida albicans [3],0.75 mg/L
same,MIC50,Diutina rugosa,0.06 mg/L
same,MIC50,Cryptococcus neoformans,0.5 mg/L
same,MIC50,Candida parapsilosis,0.25 mg/L
same,MIC50,Candida albicans [4],0.12 mg/L
same,MIC50,Nakaseomyces glabratus [5],1 mg/L
same,MIC50,Rhodotorula,0.06 mg/L
same,MIC50,Wickerhamomyces anomalus,0.5 mg/L
same,MIC50,Saccharomycopsis,0.5 mg/L
same,MIC50,Pichia kudriavzevii [6],0.5 mg/L
same,MIC50,Hanseniaspora uvarum,0.25 mg/L
same,MIC50,Starmerella stellata,2 mg/L
same,MIC50,Nakaseomyces glabratus [8],4 mg/L
same,MIC50,Pichia norvegensis,1 mg/L
same,MIC50,Pichia fermentans,2 mg/L
same,MIC50,Pichia kudriavzevii [7],1 mg/L
CC(C)(C)C(O)C(Oc1ccc(Cl)cc1)n1cncn1 (stereo unspecified) [TRIADIMENOL],MIC50,Candida albicans [1],2 mg/L
same,MIC50,Saccharomyces cerevisiae,8 mg/L
same,MIC50,Candida albicans [2],2 mg/L
same,MIC50,Candida albicans [3],64 mg/L
same,MIC50,Diutina rugosa,1 mg/L
same,MIC50,Cryptococcus neoformans,4 mg/L
same,MIC50,Candida parapsilosis,16 mg/L
same,MIC50,Candida albicans [4],1.5 mg/L
same,MIC50,Nakaseomyces glabratus [5],8 mg/L
same,MIC50,Rhodotorula,64 mg/L
same,MIC50,Wickerhamomyces anomalus,16 mg/L
same,MIC50,Saccharomycopsis,16 mg/L
same,MIC50,Pichia kudriavzevii [6],32 mg/L
same,MIC50,Hanseniaspora uvarum,0.25 mg/L
same,MIC50,Starmerella stellata,128 mg/L
same,MIC50,Nakaseomyces glabratus [8],8 mg/L
same,MIC50,Pichia norvegensis,64 mg/L
same,MIC50,Pichia fermentans,128 mg/L
same,MIC50,Pichia kudriavzevii [7],64 mg/L
CCCC(Cn1cncn1)c1ccc(Cl)cc1Cl (stereo unspecified) [PENCONAZOLE],MIC50,Candida albicans [1],0.25 mg/L
same,MIC50,Saccharomyces cerevisiae,2 mg/L
same,MIC50,Candida albicans [2],2 mg/L
same,MIC50,Candida albicans [3],12 mg/L
same,MIC50,Diutina rugosa,1 mg/L
same,MIC50,Cryptococcus neoformans,4 mg/L
same,MIC50,Candida parapsilosis,8 mg/L
same,MIC50,Candida albicans [4],2 mg/L
same,MIC50,Nakaseomyces glabratus [5],4 mg/L
same,MIC50,Rhodotorula,16 mg/L
same,MIC50,Wickerhamomyces anomalus,8 mg/L
same,MIC50,Saccharomycopsis,8 mg/L
same,MIC50,Pichia kudriavzevii [6],64 mg/L
same,MIC50,Hanseniaspora uvarum,0.5 mg/L
same,MIC50,Starmerella stellata,96 mg/L
same,MIC50,Nakaseomyces glabratus [8],4 mg/L
same,MIC50,Pichia norvegensis,64 mg/L
same,MIC50,Pichia fermentans,64 mg/L
same,MIC50,Pichia kudriavzevii [7],128 mg/L
O=c1c2cc(F)ccc2nc(-n2cncn2)n1-c1ccc(Cl)cc1Cl [FLUQUINCONAZOLE],MIC50,Candida albicans [1],0.375 mg/L
same,MIC50,Saccharomyces cerevisiae,0.25 mg/L
same,MIC50,Candida albicans [2],0.5 mg/L
same,MIC50,Candida albicans [3],64 mg/L
same,MIC50,Diutina rugosa,0.12 mg/L
same,MIC50,Cryptococcus neoformans,0.12 mg/L
same,MIC50,Candida parapsilosis,2 mg/L
same,MIC50,Candida albicans [4],0.5 mg/L
same,MIC50,Nakaseomyces glabratus [5],1 mg/L
same,MIC50,Rhodotorula,0.5 mg/L
same,MIC50,Wickerhamomyces anomalus,4 mg/L
same,MIC50,Saccharomycopsis,64 mg/L
same,MIC50,Pichia kudriavzevii [6],128 mg/L
same,MIC50,Hanseniaspora uvarum,0.12 mg/L
same,MIC50,Starmerella stellata,64 mg/L
same,MIC50,Nakaseomyces glabratus [8],32 mg/L
same,MIC50,Pichia norvegensis,64 mg/L
same,MIC50,Pichia fermentans,64 mg/L
same,MIC50,Pichia kudriavzevii [7],128 mg/L
